The target of series [1] is Glutamate NMDA receptor; Grin1/Grin2b (Rattus norvegicus, UniProt P35439+Q00960). In words: Inhibition of rat recombinant NR1/NR2B receptor expressed in Xenopus oocytes assessed as inhibition of glutamate and glycine-induced evoked current by two electrode voltage clamp method. The class given is cell-based, Oocyte.
Series [2] concerns the target T1, Adrenergic receptor alpha-1 (Rattus norvegicus, UniProt P15823+P23944+P43140).
T1 sequence (P15823 whole entry): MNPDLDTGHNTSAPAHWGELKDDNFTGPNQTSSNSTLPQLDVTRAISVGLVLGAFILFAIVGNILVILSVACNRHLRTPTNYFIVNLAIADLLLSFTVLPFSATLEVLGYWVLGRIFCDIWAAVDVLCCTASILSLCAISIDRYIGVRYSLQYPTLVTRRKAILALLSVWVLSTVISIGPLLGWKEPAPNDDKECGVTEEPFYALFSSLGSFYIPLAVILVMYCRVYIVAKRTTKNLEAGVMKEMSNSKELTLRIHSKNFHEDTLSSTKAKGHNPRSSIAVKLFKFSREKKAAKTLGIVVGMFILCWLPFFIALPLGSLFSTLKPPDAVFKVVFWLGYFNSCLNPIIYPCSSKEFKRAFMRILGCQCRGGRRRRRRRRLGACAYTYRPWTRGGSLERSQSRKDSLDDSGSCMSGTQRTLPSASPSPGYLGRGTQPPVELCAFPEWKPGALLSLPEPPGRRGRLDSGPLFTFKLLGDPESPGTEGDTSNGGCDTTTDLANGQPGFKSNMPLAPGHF
T1 sequence (P23944 whole entry): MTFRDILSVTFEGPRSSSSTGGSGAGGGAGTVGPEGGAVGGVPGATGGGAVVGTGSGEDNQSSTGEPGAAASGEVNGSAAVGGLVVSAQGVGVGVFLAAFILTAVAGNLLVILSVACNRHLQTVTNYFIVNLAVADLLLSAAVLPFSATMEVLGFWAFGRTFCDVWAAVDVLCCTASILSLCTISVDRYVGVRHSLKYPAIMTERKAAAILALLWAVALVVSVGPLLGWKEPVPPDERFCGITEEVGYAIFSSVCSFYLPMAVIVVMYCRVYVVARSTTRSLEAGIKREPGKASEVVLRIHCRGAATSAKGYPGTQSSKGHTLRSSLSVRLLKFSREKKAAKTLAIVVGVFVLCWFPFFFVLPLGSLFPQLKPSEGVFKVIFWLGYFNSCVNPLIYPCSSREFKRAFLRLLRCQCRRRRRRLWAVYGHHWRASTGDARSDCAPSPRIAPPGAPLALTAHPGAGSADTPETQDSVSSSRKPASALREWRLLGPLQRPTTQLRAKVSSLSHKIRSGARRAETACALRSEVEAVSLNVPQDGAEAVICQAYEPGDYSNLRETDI
T1 sequence (P43140 whole entry): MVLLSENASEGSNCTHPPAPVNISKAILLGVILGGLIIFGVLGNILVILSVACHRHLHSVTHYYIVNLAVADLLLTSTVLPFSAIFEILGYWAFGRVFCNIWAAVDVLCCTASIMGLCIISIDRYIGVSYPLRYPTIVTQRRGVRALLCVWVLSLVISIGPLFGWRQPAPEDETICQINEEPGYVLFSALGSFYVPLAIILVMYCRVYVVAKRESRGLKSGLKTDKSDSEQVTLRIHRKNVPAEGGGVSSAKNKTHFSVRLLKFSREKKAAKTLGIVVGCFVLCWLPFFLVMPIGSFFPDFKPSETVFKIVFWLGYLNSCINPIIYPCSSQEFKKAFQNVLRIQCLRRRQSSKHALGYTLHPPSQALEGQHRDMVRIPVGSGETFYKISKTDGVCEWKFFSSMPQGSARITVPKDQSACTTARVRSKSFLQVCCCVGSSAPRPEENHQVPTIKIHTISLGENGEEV
In words: Displacement of [3H]prazosin from alpha1 adrenergic receptor in rat brain. The class given is tissue-based. The method in brief:
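Rat brain membranes; displacement of [3H]-prazosin at 4–6 concentrations, each point in duplicate. IC50 from displacement curves fitted by nonlinear least-squares regression.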
Background: Loss of bound radioactivity is the signal in a displacement assay; it reports binding, not function.

Series [3] is described as follows: Half life in rat plasma at 4 mg/kg, iv administered as single dose by LC-MS/MS analysis. More on the design: dose 4 mg/kg, route intravenous. The class given is ADME, organism-based. The method in brief: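 Rats, n = 3, fasted overnight and given a single 4 mg/kg iv bolus via the tail vein in 2% dimethyl acetamide/98% 5% hydroxypropyl cyclodextrin. Blood collected into K-EDTA from the orbital plexus at 5, 30, 120 and 240 min. Plasma extracted with cold acetonitrile and analyzed by LC-MS/MS in MRM mode against a standard curve.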

Series [4] has as its system Rattus norvegicus. In words: Anticonvulsant activity in Sprague-Dawley rat assessed as inhibition of electroshock-induced tonic hind limb extension at 30 mg/kg, ip administered 30 mins before electroshock. The class given is functional, organism-based. More on the design: dose 30 mg/kg. Particulars: Hindlimb. In outline:
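Male Sprague–Dawley rats, 100–125 g, with 1% lidocaine dropped into each conjunctiva before maximal electroshock. Compound given ip in DMSO 30 min before the stimulus. Tested on three consecutive days: untreated on days 1 and 3, compound on day 2. Duration of tonic hind limb extension scored visually. Vehicle served as negative control and carbamazepine 60 mg/kg as positive control. ANOVA with Bonferroni post hoc test.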

Series [5] relates to Glutamate receptor ionotropic, NMDA 1 (Rattus norvegicus), P35439 [H134A]. In words: Inhibition of rat NR1(H134A)/NR2B mutant receptor expressed in Xenopus oocytes at 100 nM by two electrode voltage clamp method. The class given is cell-based. The following applies: Oocyte. (In two-electrode clamp one electrode senses voltage and the other passes current.)
The target of series [6] is Glutamate NMDA receptor; Grin1/Grin2b (Rattus norvegicus) (UniProt P35439+Q00960). Nature of the series: Inhibition of rat wild type NR1/NR2B receptor expressed in Xenopus oocytes at 100 nM by two electrode voltage clamp method. The class given is cell-based. The following applies: Oocyte.
Series [7] concerns Glutamate receptor ionotropic, NMDA 2B (Rattus norvegicus), Q00960 [E201R]. Nature of the series: Inhibition of rat NR1/NR2B(E201R) mutant receptor expressed in Xenopus oocytes at 100 nM by two electrode voltage clamp method. The class given is cell-based. Particulars: Oocyte.
For series [8], the target named is Voltage-gated inwardly rectifying potassium channel KCNH2 (Homo sapiens, UniProt Q12809). Nature of the series: Displacement of [3H]astemizole from human ERG expressed in HEK293 cells.
In series [9] the test system is Mus musculus. Nature of the series: Effect on motor coordination in mouse at 0.3 mg/kg, ip administered 20 mins prior to test after 5 days by rotarod test. The class given is ADME, organism-based. The arrangement: dose 0.3 mg/kg, route intraperitoneal. The following applies: in vivo. The method in brief:
(§1)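 Accelerating rotarod: starts at 5 rpm, then after 10 s ramps 5 to 35 rpm over 5 min; latency to fall recorded automatically. Four trials daily, 25 min apart, for 5 days. On day 5 mice randomised and dosed ip (25% DMSO/75% saline, 5 mL/kg) 20 min before the first trial. Tester blinded; ANOVA with Dunnett's post hoc.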
A general note: In the rotarod test animals must keep their balance on a rotating rod.

Series [10] has as its system Mus musculus. In words: Effect on motor coordination in mouse at 0.6 mg/kg, ip administered 20 mins prior to test after 5 days by rotarod test. The class given is ADME, organism-based. The arrangement: dose 0.6 mg/kg, route intraperitoneal. Particulars: in vivo. In outline: as §1
Series [11] relates to Rattus norvegicus. In words: Effect on locomotor activity in Sprague-Dawley rat at 0.3 mg/kg, ip. The class given is functional. Particulars: route intraperitoneal. In outline: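 Rats habituated to the test room at least 30 min, then basal horizontal activity recorded 1 h in photobeam activity chambers. Animals then dosed ip and returned to the chamber for 2 h. Vehicle group run each day. Compared with vehicle by ANOVA with Dunnett's post hoc.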

pIC50: −log10 of the molar value. Calls of active or inactive are those of the source. No cut-off for these calls is given here.

Chain of Voltage-gated inwardly rectifying potassium channel KCNH2 (Q12809 whole entry): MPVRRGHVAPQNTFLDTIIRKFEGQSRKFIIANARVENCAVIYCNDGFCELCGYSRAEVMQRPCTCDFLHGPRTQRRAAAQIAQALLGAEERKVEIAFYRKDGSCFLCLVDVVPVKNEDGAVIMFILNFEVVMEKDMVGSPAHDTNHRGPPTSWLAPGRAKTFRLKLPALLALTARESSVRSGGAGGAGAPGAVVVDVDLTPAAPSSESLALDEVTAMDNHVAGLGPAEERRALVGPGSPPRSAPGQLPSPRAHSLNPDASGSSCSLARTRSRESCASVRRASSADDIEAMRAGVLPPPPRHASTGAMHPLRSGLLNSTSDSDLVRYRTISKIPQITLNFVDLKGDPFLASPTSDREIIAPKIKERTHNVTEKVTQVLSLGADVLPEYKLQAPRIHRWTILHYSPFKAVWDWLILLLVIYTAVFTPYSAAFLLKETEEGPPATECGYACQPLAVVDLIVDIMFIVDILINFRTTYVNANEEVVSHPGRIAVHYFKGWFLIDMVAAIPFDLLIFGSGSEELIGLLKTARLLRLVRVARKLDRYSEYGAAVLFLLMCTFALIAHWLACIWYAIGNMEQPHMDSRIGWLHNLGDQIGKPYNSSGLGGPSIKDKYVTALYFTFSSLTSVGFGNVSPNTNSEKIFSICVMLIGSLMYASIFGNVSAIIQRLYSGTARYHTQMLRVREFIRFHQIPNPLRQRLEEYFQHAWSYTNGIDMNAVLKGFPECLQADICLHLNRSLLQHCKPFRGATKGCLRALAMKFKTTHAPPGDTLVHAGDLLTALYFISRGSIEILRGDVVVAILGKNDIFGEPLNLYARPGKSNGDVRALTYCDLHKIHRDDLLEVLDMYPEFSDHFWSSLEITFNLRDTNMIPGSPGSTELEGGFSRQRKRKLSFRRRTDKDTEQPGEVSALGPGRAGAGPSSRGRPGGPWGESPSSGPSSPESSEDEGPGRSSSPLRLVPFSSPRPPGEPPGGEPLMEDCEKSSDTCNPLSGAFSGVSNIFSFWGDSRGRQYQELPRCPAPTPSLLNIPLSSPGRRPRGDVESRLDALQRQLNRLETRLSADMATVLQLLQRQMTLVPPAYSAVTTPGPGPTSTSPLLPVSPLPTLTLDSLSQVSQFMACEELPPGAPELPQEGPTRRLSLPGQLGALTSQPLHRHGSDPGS

Consider `CCCCN(CCc1ccc(Cl)c(Cl)c1)C[C@H](O)COc1ccc(NS(C)(=O)=O)cc1`, for which, in series [1], the pIC50 (commonly −log10 of the IC50, conventionally taken in molar units) is 6.38. Also, in series [2], the IC50 (as a rule, the concentration at which inhibition is half-maximal) amounted to 4900 nM. In series [3], the half-life (usually how long it takes for the measured level to halve) was 36 min.
Consider `CN(CCc1ccc(Cl)c(Cl)c1)CC(O)COc1ccc(NS(C)(=O)=O)cc1` (racemic), for which the result in the series with Rattus norvegicus [4] was Active. The inhibition (in general, the drop in the measured response relative to a control, in per cent) came out at 8.9% in [5], 67.1% in series [6] and 4.2% in series [7].
As to `CS(=O)(=O)Nc1ccc(OC[C@@H](O)CNCCc2ccc(F)c(F)c2)cc1`, the results for the negative-log IC50 (pIC50) in [8] and in [1] were 5.79 and 6.45, respectively. Also, the 50% inhibitory concentration (IC50) in series [2] is over 10000 nM.
The like results for `CS(=O)(=O)Nc1ccc(OC[C@@H](O)CNCCc2ccc(Cl)c(F)c2)cc1` were, in that order, 5.72, 7.17 and over 10000 nM.
Take `CS(=O)(=O)Nc1ccc(OC[C@@H](O)CNCCc2ccc(Cl)cc2)cc1`: in series [1], the pIC50 is 7.00. Further, the IC50 in [2] stood at 9500 nM.
With `Cc1ccc(CCNC[C@H](O)COc2ccc(NS(C)(=O)=O)cc2)cc1C`, the pIC50 in [8] is 5.62; in [1], 6.68. The compound also yielded an IC50 in [2] of 2200 nM.
Turning to `CS(=O)(=O)Nc1ccc(OC[C@@H](O)CN(CCc2ccc(Cl)c(Cl)c2)Cc2ccccc2F)cc1`, in [1], the pIC50 is 7.10. In series [2], this compound had an IC50 of over 10000 nM.
Consider `CS(=O)(=O)Nc1ccc(OC[C@@H](O)CN(CCO)CCc2ccc(Cl)c(Cl)c2)cc1`, for which, in [1], the negative-log IC50 (pIC50) was 6.91. Further, the outcome in the series with Rattus norvegicus [4] was Active. This compound gave a half-life in series [3] of 36 min.
Consider `C[C@]12N[C@H](Cc3ccccc31)c1ccccc12` [DIZOCILPINE], for which the Activity result was “Toxic” in the series with Mus musculus [9], “Toxic” in the series with Mus musculus [10] and 38233 in the series on Rattus norvegicus [11].
For the compound `CS(=O)(=O)Nc1ccc(OC[C@@H](O)CN(CCc2ccc(Cl)c(Cl)c2)Cc2ccccc2O)cc1`, in [1], the pIC50 was 6.18. Also, in series [2], the IC50 is over 10000 nM.
Consider `CS(=O)(=O)Nc1ccc(OC[C@@H](O)CN(CCc2ccc(Cl)c(Cl)c2)Cc2ccccn2)cc1`, for which the negative-log IC50 (pIC50) in [1] was 5.56. Moreover, the half-life in [3] is 36 min.
Consider `CCN(CCc1ccc(Cl)c(Cl)c1)C[C@H](O)COc1ccc(NS(C)(=O)=O)cc1`, for which, in [1], the negative-log IC50 (pIC50) was 7.02. Moreover, the IC50 in series [2] was 3500 nM. Further, in series [3], the half-life is 36 min.
For `CN(CCc1ccc(Cl)c(Cl)c1)C[C@H](O)COc1ccc(NS(C)(=O)=O)cc1`, the pIC50 in series [1] is 6.89. Moreover, the concentration for half-maximal inhibition (IC50) in [2] came to 1400 nM.
Regarding `CS(=O)(=O)Nc1ccc(OC[C@@H](O)CN(CCc2ccc(Cl)c(Cl)c2)Cc2cccc(O)c2)cc1`, the pIC50 in series [1] is 6.62. For the same compound, the IC50 in series [2] is over 10000 nM. In [3], this compound gave a half-life of 36 min.
For `CS(=O)(=O)Nc1ccc(OC[C@@H](O)CN(CCc2ccc(Cl)c(Cl)c2)Cc2ccc(F)c(F)c2F)cc1`, in series [1], the negative logarithm of the IC50 (pIC50) was 7.29. In series [2], this compound registered an IC50 of over 10000 nM.

For the origin of these results see ChEMBL document CHEMBL1140127, “Enantiomeric propanolamines as selective N-methyl-D-aspartate 2B receptor antagonists” (J Med Chem, 2008).
